Measurements: ChEMBL document CHEMBL1126557, “Novel antiasthmatic agents with dual activities of thromboxane A2 synthetase inhibition and bronchodilation. 2. 4-(3-Pyridyl)-1(2H)-phthalazinones” (J Med Chem, 1993)

Columns and labels:
Cavia porcellus [1] = species: Cavia porcellus; experiment: In vitro bronchodilatory activity in guinea pig isolated tracheal strips; format: functional; settings: Trachea
Cavia porcellus [2] = experiment: Tested in vivo for anaphylactic bronchoconstriction in OA sensitized guinea pig at intraduodenal dose of 10 mg/kg for 30 min; format: functional; settings: Lung, 0.5 h
Outline: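 Male Hartley guinea pigs (300–400 g) sensitized by ip and sc injection of 50 mg ovalbumin 15 days earlier. Anesthetized with pentobarbital 35 mg/kg ip, insufflation pressure recorded. Compound 10 mg/kg intraduodenal 30 min before challenge with OA aerosol (10 mg/mL, 10 s, ultrasonic nebulizer) through a by-passed ventilatory system. Reported as % inhibition.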

Cavia porcellus [3] = experiment: Tested in vivo for histamine-induced bronchoconstriction in guinea pig at intraduodenal dose of 10 mg/kg for 30 min; format: functional; settings: 0.5 h
Outline: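 Anesthetized, ventilated guinea pigs (pentobarbital 35 mg/kg ip) with insufflation pressure recorded. Histamine 2–5 μg/kg iv given repeatedly until a reproducible response. Compound 10 mg/kg injected into the duodenum through a catheter 30 min before histamine challenge. Expressed as % inhibition of the control response.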

Cavia porcellus [4] = experiment: Tested in vivo for spasmogen inhalation induced collapse in conscious guinea pig in presence of acetylcholine (0.2%); format: functional
Outline: (§1)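 Male guinea pigs (400–500 g), conscious, dosed orally with compound or vehicle, then placed in chambers. At 1 h, exposed for 9 min to spasmogen aerosol (acetylcholine 0.2% or histamine 0.03%). Time to collapse recorded; no collapse within 9 min counted as full protection. ≥3 doses tested. RD100 is the oral dose prolonging collapse time by 100 s over vehicle.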

Cavia porcellus [5] = experiment: Tested in vivo for spasmogen inhalation induced collapse in conscious guinea pig in presence of histamine (0.03%); format: functional; outline: as §1
Cavia porcellus [6] = species: Cavia porcellus; experiment: In vitro inhibitory effect on the contraction of guinea pig tracheal strips was examined for spontaneous contraction; format: functional; settings: Trachea
Cavia porcellus [7] = species: Cavia porcellus; experiment: In vitro inhibitory effect on the spasmogen-contracted guinea pig tracheal strips in presence of acetylcholine; format: functional; settings: Trachea
Outline: (§2)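 Tracheal strips in oxygenated Krebs-Henseleit, preincubated 60 min with indomethacin (3 μM) to remove spontaneous tone, resting tension 1 g. Contraction induced by acetylcholine (10^-5 M final) or histamine (10^-4 M final), with indomethacin present. Compound added cumulatively […]. […] IC50 taken from the concentration-response curve.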

Cavia porcellus [8] = species: Cavia porcellus; experiment: In vitro inhibitory effect on the spasmogen-contracted guinea pig tracheal strips in presence of histamine; format: functional; settings: Trachea; outline: as §2
Cavia porcellus [9] = experiment: In vivo inhibitory effect on airway constriction induced by histamine 2-5 ug/kg iv at 1 min after 10 mg/kg iv dose of compound; format: functional
Outline: (§3)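 Male Dunkin-Hartley guinea pigs anesthetized with pentobarbital 35 mg/kg ip, jugular vein and trachea cannulated, ventilated at 10 mL/kg, 60 strokes/min. Insufflation pressure recorded. Histamine 2–5 μg/kg iv repeated every 10 min until a reproducible control response. Compound 10 mg/kg iv 1 min before the next challenge.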

Rattus norvegicus [10] = experiment: Tested ex vivo against serum TXB2 production at 1 hr after oral dose of 3 mg/kg of drug to rat; format: functional
Outline: (§4)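 Male SD rats (240–260 g), fasted 20 h, dosed orally with compound in 0.5% carboxymethylcellulose or vehicle alone. At 1 h, ether anesthesia and 2 mL cardiac blood taken and clotted at 37 °C for 90 min.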

Rattus norvegicus [11] = experiment: Tested ex vivo against serum TXB2 production at 1 hr after oral dose of 30 mg/kg of drug to rat; format: functional; outline: as §4
Thromboxane-A synthase [12] = target: T1, Thromboxane-A synthase (Homo sapiens, UniProt P24557); experiment: Tested in vitro against TXA2 synthetase inhibitory activity in human microsome
T1 sequence (P24557 whole entry): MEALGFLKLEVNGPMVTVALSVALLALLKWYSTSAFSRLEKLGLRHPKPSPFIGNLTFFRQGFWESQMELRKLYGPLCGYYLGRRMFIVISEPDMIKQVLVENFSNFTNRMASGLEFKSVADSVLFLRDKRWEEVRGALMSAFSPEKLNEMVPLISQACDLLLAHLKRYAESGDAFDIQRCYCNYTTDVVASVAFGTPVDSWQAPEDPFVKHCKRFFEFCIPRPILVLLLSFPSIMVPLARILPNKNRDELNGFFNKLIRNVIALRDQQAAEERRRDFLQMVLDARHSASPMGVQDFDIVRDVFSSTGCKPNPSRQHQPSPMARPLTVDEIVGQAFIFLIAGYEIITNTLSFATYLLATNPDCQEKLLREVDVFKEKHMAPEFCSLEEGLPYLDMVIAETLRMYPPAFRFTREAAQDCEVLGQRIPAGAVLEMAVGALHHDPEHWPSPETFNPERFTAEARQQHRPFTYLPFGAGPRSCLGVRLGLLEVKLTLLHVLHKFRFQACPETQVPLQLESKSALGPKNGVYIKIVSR
Outline: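 Commercial human platelet microsomes. Preincubated with compound for 3 min at 25 °C in Tris-HCl 15 mM, NaCl 140 mM, glucose 10 mM, pH 7.6. Arachidonic acid 1–3 μM added, then 3 min at 25 °C. Stopped by chilling and acidifying to pH 3 with HCl, centrifuged, supernatant TXB2 measured by RIA.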

Thromboxane-A synthase [13] = target: T1, Thromboxane-A synthase; experiment: Tested in vitro against TXA2 synthetase inhibitory activity in human platelet
Outline: (§5)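 Citrated human or rat blood centrifuged to platelet-rich plasma and platelets resuspended in Krebs-Henseleit at 1×10^8 cells/mL. Used for TXB2 production.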

Thromboxane-A synthase [14] = target: T1, Thromboxane-A synthase; experiment: Tested in vitro against TXA2 synthetase inhibitory activity in human whole blood; format: tissue-based
Outline: (§6)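 Non-anticoagulated human or rat blood split into 0.5-mL aliquots, each with one drug concentration or vehicle. Vortexed, then clotted 60 min at 37 °C. Serum deproteinized with EtOH and TXB2 measured by RIA. % inhibition against control.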

[15] = target: T2, Thromboxane-A synthase (Rattus norvegicus) (UniProt P49430); experiment: Tested ex vivo against TXA2 production in rat serum at 1 hr after peroral dose of 30 mg/kg and anesthetized with ether; format: functional, organism-based; parameters: dose 30 mg/kg; outline: as §4
T2 sequence (whole entry): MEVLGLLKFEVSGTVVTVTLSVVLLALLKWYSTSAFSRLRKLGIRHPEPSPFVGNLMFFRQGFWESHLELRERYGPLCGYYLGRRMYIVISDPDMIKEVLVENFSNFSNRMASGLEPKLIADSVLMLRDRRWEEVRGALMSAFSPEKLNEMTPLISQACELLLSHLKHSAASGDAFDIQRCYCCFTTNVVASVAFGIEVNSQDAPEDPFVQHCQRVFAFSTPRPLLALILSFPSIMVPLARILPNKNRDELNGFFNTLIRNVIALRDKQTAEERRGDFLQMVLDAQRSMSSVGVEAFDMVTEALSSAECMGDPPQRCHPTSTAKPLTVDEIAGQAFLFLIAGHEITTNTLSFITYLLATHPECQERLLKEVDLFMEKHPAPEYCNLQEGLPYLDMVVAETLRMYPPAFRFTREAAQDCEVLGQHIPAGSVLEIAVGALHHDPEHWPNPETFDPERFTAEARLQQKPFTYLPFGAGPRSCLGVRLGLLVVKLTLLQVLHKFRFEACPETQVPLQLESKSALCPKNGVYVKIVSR

Thromboxane-A synthase [16] = target: T3, Thromboxane-A synthase (Rattus norvegicus, UniProt P49430); experiment: Tested in vitro against TXA2 synthetase inhibitory activity in rat platelet; outline: as §5
T3 sequence (P49430 whole entry): T2 sequence (whole entry)

Thromboxane-A synthase [17] = target: T3, Thromboxane-A synthase; experiment: Tested in vitro against TXA2 synthetase inhibitory activity in rat whole blood; format: tissue-based; outline: as §6
[18] = tested on: Thromboxane-A synthase (Oryctolagus cuniculus); experiment: Tested in vitro against rabbit thromboxane A2 synthetase (TXA2) at 1 uM
Cavia porcellus [19] = experiment: Tested in vivo for histamine-induced bronchoconstriction in guinea pig at intraduodenal dose of 60 mg/kg; format: functional
Outline: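 Male Dunkin-Hartley guinea pigs under ip pentobarbital (35 mg/kg), jugular vein and trachea cannulated, ventilated at 10 mL/kg, 60 strokes/min; insufflation pressure recorded by transducer. Histamine (1–5 μg/kg iv) repeated every 10 min until the control response was reproducible. Drug given intraduodenally through a catheter 30 min before histamine challenge.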

Cavia porcellus [20] = experiment: In vivo inhibitory effect on airway constriction induced by histamine 2-5 micro g/kg iv at 1 min after 10 mg/kg iv dose of compound; format: functional; outline: as §3

| Compound | IC50 (Cavia porcellus [1]) | inhibition in vivo at 10 mg/kg (Cavia porcellus [2]) | inhibition in vivo at 10 mg/kg (Cavia porcellus [3]) | RD100 (Cavia porcellus [4]) | RD100 (Cavia porcellus [5]) | IC50 (Cavia porcellus [6]) | IC50 (Cavia porcellus [7]) | IC50 (Cavia porcellus [8]) | inhibition in vivo at 10 mg/kg (Cavia porcellus [9]) | inhibition in vivo at 3 mg/kg (Rattus norvegicus [10]) | inhibition in vivo at 30 mg/kg (Rattus norvegicus [11]) | IC50 (Thromboxane-A synthase [12]) | IC50 (Thromboxane-A synthase [13]) | IC50 (Thromboxane-A synthase [14]) | inhibition [15] | IC50 (Thromboxane-A synthase [16]) | IC50 (Thromboxane-A synthase [17]) | inhibition [18] | inhibition in vivo at 60 mg/kg (Cavia porcellus [19]) | inhibition in vivo at 10 mg/kg (Cavia porcellus [20]) |
| --- | --- | --- | --- | --- | --- | --- | --- | --- | --- | --- | --- | --- | --- | --- | --- | --- | --- | --- | --- | --- |
| CCn1nc(-c2cccnc2)c2ccccc2c1=O | 1.32 µM | 71% | 72% | 3.8 mg/kg | 6.5 mg/kg | 1.6 µM | 57 µM | 46 µM | 100% | 66% | 92% | 1.6 µM | 27.9 µM | 2.3 µM | 92% | 1.3 µM | 1.7 µM | 87% |  |  |
| Cn1nc(-c2cncs2)c2ccccc2c1=O | 1.58 µM | 61% | 68% | 6.6 mg/kg | 11.2 mg/kg | 1.8 µM | 46 µM | 28 µM |  | 50% | 83% | 3.9 µM | 0.5 µM | 8.7 µM | 83% | 0.3 µM | 3.3 µM |  |  |  |
| Cn1c(=O)c2[nH]cnc2n(C)c1=O.Cn1c(=O)c2[nH]cnc2n(C)c1=O.NCCN [AMINOPHYLLINE] |  | 42% |  | 66 mg/kg | >60 mg/kg | 44 µM | 300 µM | 320 µM |  |  |  |  |  |  | 0% |  |  |  | 87% | 86% |
